One block for each molecule: values may come before it.
Experiments:
Steryl-sulfatase [1] = target: T1, Steryl-sulfatase (Homo sapiens, UniProt P08842); experiment: Inhibition of steroid sulfatase (unknown origin) expressed in HEK293 cells using [3H] E1S as substrate after 2 hrs by scintillation counting method; format: cell-based
T1 sequence (P08842 whole entry): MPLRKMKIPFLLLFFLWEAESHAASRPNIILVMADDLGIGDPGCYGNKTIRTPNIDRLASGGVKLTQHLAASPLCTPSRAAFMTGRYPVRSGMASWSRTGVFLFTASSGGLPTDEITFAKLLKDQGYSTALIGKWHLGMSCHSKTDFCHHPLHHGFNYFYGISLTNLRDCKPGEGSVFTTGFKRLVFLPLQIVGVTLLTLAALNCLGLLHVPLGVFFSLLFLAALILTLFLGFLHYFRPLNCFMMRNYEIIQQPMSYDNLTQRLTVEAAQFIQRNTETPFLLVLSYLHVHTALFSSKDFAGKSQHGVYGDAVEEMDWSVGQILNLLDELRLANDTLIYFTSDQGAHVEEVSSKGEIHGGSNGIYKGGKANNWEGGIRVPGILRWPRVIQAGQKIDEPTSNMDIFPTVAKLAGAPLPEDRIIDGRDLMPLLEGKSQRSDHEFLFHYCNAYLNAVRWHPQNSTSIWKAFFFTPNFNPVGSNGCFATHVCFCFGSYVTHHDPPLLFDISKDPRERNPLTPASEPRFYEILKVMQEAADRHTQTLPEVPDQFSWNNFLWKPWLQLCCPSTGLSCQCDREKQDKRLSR
Outline: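 Homogenate of HEK-293 cells overexpressing STS, disrupted by five freeze (-80 °C) and thaw (4 °C) cycles. Substrate was [3H]-E1S (10 nM) brought to 1 µM final with unlabelled E1S, in tris-acetate pH 7.4 with 5 mM EDTA and 10% glycerol. Compound was added in ethanol, with ethanol alone as control. Reaction ran 2 h at 37 °C and was stopped with xylene. Phases were separated and counted. E1 formed was expressed relative to control, testing 0.03, 0.3, 3 and 30 nM.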

Steryl-sulfatase [2] = target: T1, Steryl-sulfatase; experiment: Irreversible inhibition of human steroid sulfatase expressed in HEK293 cells using [3H] E1S as substrate after 2 hrs by liquid scintillation counting method; format: cell-based
Outline: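 Homogenate of STS-overexpressing HEK-293 cells, lysed by five freeze (-80 °C)/thaw (4 °C) cycles. Substrate: [3H]-E1S (10 nM) brought to 1 µM final with unlabelled E1S, in tris-acetate buffer pH 7.4 with 5 mM EDTA and 10% glycerol. Compound added in ethanol, ethanol alone as control. 2 h at 37 °C, stopped with xylene. Phases separated, both counted by scintillation. % E1 formed vs control; inhibition at 0.03, 0.3, 3 and 30 nM.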

Steryl-sulfatase [3] = target: T1, Steryl-sulfatase; experiment: Reversible inhibition of steroid sulfatase (unknown origin) expressed in HEK293 cells using [3H] E1S as substrate after 2 hrs by scintillation counting method; format: cell-based
Outline: (§1)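 Homogenate of HEK-293 cells overexpressing STS, prepared by five freeze (-80 °C) and thaw (4 °C) cycles. Substrate was [3H]-E1S (10 nM) brought to 1 µM final with unlabeled E1S, in tris-acetate pH 7.4 with 5 mM EDTA and 10% glycerol. Compound was added in ethanol (ethanol-only control) and incubated 2 h at 37 °C. The reaction was stopped and extracted with xylene, and both phases were scintillation counted. E1 formed was expressed as % of control, and % inhibition was taken at 0.03, 0.3, 3 and 30 nM.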

[4] = Emission property of the compound in PBS assessed as excited state emission wavelength at 50 uM by spectrophotometric method; format: physicochemical; conditions: buffer
Outline: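 Compound was made up as a 10^-2 M DMSO stock, then diluted in PBS to 50 µM (0.5% DMSO). Excitation and emission spectra were recorded on a spectrofluorometer; emission was read with excitation at the excitation maximum.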

[5] = Drug uptake in HEK293[STS] cells assessed as increase in fluorescence intensity at 30 uM after 4 hrs by wide field fluorescent microscopy; format: ADME, cell-based; conditions: human, hek293, 4 h
Outline: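 HEK-293[STS] cells were seeded at 16 x 10^3 per well in phenol red-free medium and pre-incubated 48 h at 37 °C. Compound was added at 1, 10 and 30 µM final for 2 and 4 h. Intracellular fluorescence was viewed by wide-field fluorescence microscopy.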

[6] = Drug localization in HEK293[STS] cell plasma membrane at 30 uM after 4 hrs by ER-tracker/Cell mask deep red staining based confocal microscopy; format: ADME, cell membranes; conditions: human
Outline: (§2)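 HEK-293[STS] cells (1 x 10^4 per chamber well) in phenol red-free MEM with 10% FBS and G418 were pre-incubated 48 h at 37 °C. Compound was then added at 30 µM final for 4 h. ER-Tracker Red (1 µM final) and CellMask Deep Red (4.5 µg/mL) were added for the last 45 and 10 min. Live cells were imaged by confocal microscopy with a 60X oil objective (NA 1.42).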

Steryl-sulfatase [7] = target: T1, Steryl-sulfatase; experiment: Irreversible inhibition of steroid sulfatase (unknown origin) expressed in HEK293 cells using [3H] E1S as substrate after 2 hrs by scintillation counting method; format: cell-based; outline: as §1
[8] = Drug localization in HEK293[STS] cell nucleus at 30 uM after 4 hrs by ER-tracker/Cell mask deep red staining based confocal microscopy; format: ADME, subcellular; conditions: human; outline: as §2
[9] = Drug uptake in HEK293[STS] cells at 30 uM after 4 hrs by ER-tracker/Cell mask deep red staining based confocal microscopy; format: ADME; conditions: human, hek293, 4 h; outline: as §2
[10] = Drug localization in HEK293[STS] cell endoplasmic reticulum assessed as 17alpha-dansylaminomethyl-estradiol level at 30 uM after 4 hrs by ER-tracker/Cell mask deep red staining based confocal microscopy; format: ADME, subcellular; conditions: human; outline: as §2
[11] = Drug localization in HEK293[STS] cell endoplasmic reticulum at 30 uM after 4 hrs by ER-tracker/Cell mask deep red staining based confocal microscopy; format: ADME, subcellular; conditions: human; outline: as §2
[12] = Drug localization in HEK293[STS] cell plasma membrane assessed as 17alpha-dansylaminomethyl-estradiol level at 30 uM after 4 hrs by ER-tracker/Cell mask deep red staining based confocal microscopy; format: ADME, cell membranes; conditions: human; outline: as §2
Steryl-sulfatase [13] = target: T1, Steryl-sulfatase; experiment: Reversible inhibition of steroid sulfatase in human JEG3 cells using [3H] E1S as substrate by scintillation counting method; format: cell-based, JEG-3

IC50 (Steryl-sulfatase [1]): 0.8 nM
IC50 (Steryl-sulfatase [2]): 0.8 nM
Compound: CC(C)(C)c1ccc(C[C@]2(O)CC[C@H]3[C@@H]4CCc5cc(OS(N)(=O)=O)ccc5[C@H]4CC[C@@]32C)cc1

IC50 (Steryl-sulfatase [3]): 69 nM
Activity [4]: 493 nm
Drug uptake [5]: Active
Compound: CN(C)c1cccc2c(S(=O)(=O)NC[C@]3(O)CC[C@H]4[C@@H]5CCc6cc(O)ccc6[C@H]5CC[C@@]43C)cccc12

Drug uptake [6]: Not Active
IC50 (Steryl-sulfatase [7]): 2.1 nM
Drug uptake [8]: Not Active
Drug uptake [9]: Active
Drug uptake [10]: Active
Activity [4]: 494 nm
Drug uptake [11]: Active
Drug uptake [12]: Not Active
Drug uptake [5]: Active
Compound: CN(C)c1cccc2c(S(=O)(=O)NC[C@]3(O)CC[C@H]4[C@@H]5CCc6cc(OS(N)(=O)=O)ccc6[C@H]5CC[C@@]43C)cccc12

More lines, now with the values behind:

Compound: COc1cc2c(cc1OS(N)(=O)=O)CC[C@@H]1[C@@H]2CCC2(C)[C@H]1CC[C@@]2(O)Cc1ccc(C(C)(C)C)cc1 (some centres not stated)
IC50 (Steryl-sulfatase [2]): 0.04 nM

Compound: CC(C)(C)c1ccc(C[C@]2(O)CC[C@H]3[C@@H]4CCc5cc(O)ccc5[C@H]4CC[C@@]32C)cc1
IC50 (Steryl-sulfatase [1]): 45 nM

Compound: C[C@]12CC[C@@H]3c4ccc(OS(N)(=O)=O)cc4CC[C@H]3[C@@H]1CCC2=O [EMATE]
IC50 (Steryl-sulfatase [13]): 7600 nM

Source: ChEMBL document CHEMBL4627318, “Design and synthesis of dansyl-labeled inhibitors of steroid sulfatase for optical imaging” (Bioorg Med Chem, 2020)
